Activation and EC50 data for 25 compounds are collected here from PubChem BioAssay AID624401 (The Scripps Research Institute Molecular Screening Center, 2012).

In this experiment the target is Aryl hydrocarbon receptor (Homo sapiens) (UniProt P35869). In words: AhR reporter activation, late-stage follow-up, counter-screen for AHR activator project, luminescence, HG2L7.5c1 cells, set 2 (AID 624401). The following applies: HG2L7.5c1 HepG2 DRE-luciferase reporter, 24 h; for activation: at 10 µM, stronger effect = higher value. The essentials: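 Assay system: HepG2-derived HG2L7.5c1 AHR luciferase reporter cells; replicates: triplicate wells per compound; measured by: lysate luminescence; probe or stimulus: reporter construct with MMTV promoter plus 20 murine CYP1A1 DREs; times: compound exposure of cells for 24 h at 37 °C; control set: maximally inducing TCDD as reference for full activation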
Aryl hydrocarbon receptor (Homo sapiens), sequence (P35869 whole entry, looked up): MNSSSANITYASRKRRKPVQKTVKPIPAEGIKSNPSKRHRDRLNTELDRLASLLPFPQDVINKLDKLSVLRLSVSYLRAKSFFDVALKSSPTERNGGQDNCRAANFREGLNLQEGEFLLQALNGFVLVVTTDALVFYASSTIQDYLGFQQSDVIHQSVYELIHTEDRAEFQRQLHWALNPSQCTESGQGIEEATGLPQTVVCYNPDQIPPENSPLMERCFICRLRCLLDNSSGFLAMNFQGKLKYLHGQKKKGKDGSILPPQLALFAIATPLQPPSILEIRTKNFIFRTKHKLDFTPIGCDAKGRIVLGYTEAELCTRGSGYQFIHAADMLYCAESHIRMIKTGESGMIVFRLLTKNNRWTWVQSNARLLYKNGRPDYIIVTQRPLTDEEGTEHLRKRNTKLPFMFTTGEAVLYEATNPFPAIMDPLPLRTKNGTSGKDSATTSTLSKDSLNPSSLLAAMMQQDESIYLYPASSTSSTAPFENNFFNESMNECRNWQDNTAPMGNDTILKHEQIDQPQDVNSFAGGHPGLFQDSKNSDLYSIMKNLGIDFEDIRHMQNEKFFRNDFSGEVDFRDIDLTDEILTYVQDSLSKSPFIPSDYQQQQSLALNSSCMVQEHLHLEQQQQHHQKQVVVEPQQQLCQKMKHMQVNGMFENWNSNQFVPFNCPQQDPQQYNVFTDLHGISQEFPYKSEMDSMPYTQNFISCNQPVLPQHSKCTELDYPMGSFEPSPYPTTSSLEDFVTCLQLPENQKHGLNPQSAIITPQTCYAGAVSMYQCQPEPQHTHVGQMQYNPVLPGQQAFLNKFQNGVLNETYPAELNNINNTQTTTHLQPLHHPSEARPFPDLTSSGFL

Calls of active or inactive are those of the source.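 The calls were made as follows: active = activation of 20% or more; inactive = activation below 20%, including negative responses.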

With `CCOC(=O)c1c(C)nn(-c2cc(Cl)ccc2Cl)c1C`, the activation entry is “inactive”.

Take `COc1ccc(Nc2cc(Cl)nc(N)n2)cc1OC`: the activation result was “inactive”.

`O=C(CSc1nc2ccccc2s1)Nc1ccccn1` came in with an activation of 18.9%.

As to `CCOc1ccccc1NC(=O)c1ccc(C(=O)Nc2ccccc2OCC)nc1`, the activation was 48.4%.

As to `O=C(CSc1nc(-c2ccc(F)cc2)cs1)Nc1ccccn1`, the activation result was “inactive”.

With `Cc1cccc(NC(=O)c2cc(-c3ccc(C)cc3O)n[nH]2)c1`, the activation result is “inactive”.

Consider `COc1ccc(O)c(-c2cc(-c3cccs3)[nH]n2)c1`, for which the activation entry is “inactive”.

For the compound `Cc1ccc(NC(=O)c2ccc(C(=O)Nc3ccc(C)cc3C)nc2)c(C)c1`, the activation result was “inactive”.

Regarding `Cc1ccc(-c2cc(-c3ccc(F)cc3)n[nH]2)c(O)c1`, the EC50 was 0.25 µM.

Turning to `Cc1ccc(-c2cc(-c3ccc(Cl)cc3)n[nH]2)c(O)c1`, the half-maximal effective concentration (EC50) is 4 µM.

As to `O=C(CSc1nc2ccccc2s1)Nc1ccc(Cl)cn1`, the activation entry was “inactive”.

For `COc1ccc(Nc2cc(Cl)nc(N)n2)cc1`, the activation result is “inactive”.

Turning to `Nc1nc(Cl)cc(Nc2ccccc2F)n1`, the activation result was “inactive”.

On to `Cc1cc(Br)cc(C)c1Nc1ccnc(Nc2ccc(C#N)cc2)n1`, for which the activation result was “inactive”.

For the compound `COc1ccc(NC(=O)c2ccc(C(=O)Nc3ccc(OC)cc3OC)nc2)c(OC)c1`, the activation entry was “inactive”.

Consider `Cc1ccnc(NC(=O)CSc2nc3ccccc3s2)c1`, for which the activation entry was “inactive”.

For `Nc1nc(Cl)cc(Nc2ccc(Oc3ccccc3)cc2)n1`, the activation was 25.2%.

In the case of `COc1ccc(-c2cc(-c3ccc(C)cc3O)[nH]n2)cc1`, the activation came to 15.6%.

As to `Cc1csc(SCC(=O)Nc2ccccn2)n1`, the activation entry is “inactive”.

On to `Cc1ccc(O)c(-c2cc(-c3ccccc3Cl)[nH]n2)c1`, for which the activation was 32%.

Turning to `CN(Cc1cc(-c2cccs2)n[nH]1)Cc1coc2ccccc2c1=O`, the activation entry is “inactive”.

Turning to `COc1ccc(Cl)cc1NC(=O)c1ccc(C(=O)Nc2cc(Cl)ccc2OC)nc1`, the activation result is “inactive”.

For `Cc1cccc(C)c1NC(=O)c1ccc(C(=O)Nc2c(C)cccc2C)nc1`, the activation entry is “inactive”.

`Cc1ccc(-c2cc(-c3cccc(F)c3)n[nH]2)c(O)c1`: the concentration for a half-maximal effect (EC50) was 0.65 µM.

With `Cc1cc(Nc2ccc(F)cc2)nc(N)n1`, the activation result is “inactive”.
